Screening results as filed in PubChem BioAssay.
TDP2 inh: human TDP2 enzyme inhibitors, primary screen, biochemical, epi absorbance, recombinant enzyme | inhibition, % at 12.8 µM | T5PNP hydrolysis, p-nitrophenol absorbance 415 nm | 370,000 tested, 0.34% active | Tyrosyl-DNA phosphodiesterase 2 (Homo sapiens), O95551;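 active = inhibition above the mean of all tested compounds plus 3 SD, set per campaign, cut at about 25% in these data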;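 also: 0% = DMSO with enzyme and 100% = buffer with substrate but no TDP2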
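System – recombinant human TDP2 · Quantity – TDP2 enzyme at 120 nM final · Doses – single concentration, 12.8 µM nominal, with 1% DMSO · Incubation – 2 h at 37 °C · Measured by – epi absorbance of p-nitrophenol freed from T5PNP by hydrolysis · Read-out – % inhibition relative to enzyme-containing and enzyme-free wells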
Apaf-1 inh: inhibitors of human Apaf-1 apoptosome, primary screen, biochemical, DEVD-Rh110 fluorescence, uHTS. 330,000 tested, 0.71% active. reconstituted apoptosome caspase-3 activity. inhibition, % at 20 µM. Apoptotic protease-activating factor 1 (Homo sapiens), O14727. AID 489030, 2010; active = inhibition of at least 40% at 20 µM;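 also: plate controls were DMSO wells for no effect and DEVD-CHO caspase inhibitor wells for full effect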
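Material: cell-free apoptosome with Apaf-1, procaspase-3 and caspase-9; Buffer or medium: Hepes pH 7.5 with detergent and BSA; Reagent: cytochrome c trigger plus (Z-DEVD)2-Rh110 caspase-3 substrate; Times: compound with Apaf-1, dATP, procaspase-3 30 min, then 50 min reaction, room temperature; Technique: Rh110 fluorescence intensity.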
PAFAH1B2 FP inh: PAFAH1B2 enzyme inhibitors, primary screen, biochemical, fluorescence polarization, human. Platelet-activating factor acetylhydrolase IB subunit alpha2 (Homo sapiens), P68402. recombinant PAFAH1B2, FP-rhodamine activity probe. inhibition, % at 3.39 µM. 340,000 tested, 1.2% active. AID 492953, 2010;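 active = inhibition above the mean of all tested compounds plus 3 SD, cut at about 24% in these data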;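 also: 0% = enzyme with DMSO and 100% = wells lacking PAFAH1B2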
Target sequence (P68402 whole entry, looked up): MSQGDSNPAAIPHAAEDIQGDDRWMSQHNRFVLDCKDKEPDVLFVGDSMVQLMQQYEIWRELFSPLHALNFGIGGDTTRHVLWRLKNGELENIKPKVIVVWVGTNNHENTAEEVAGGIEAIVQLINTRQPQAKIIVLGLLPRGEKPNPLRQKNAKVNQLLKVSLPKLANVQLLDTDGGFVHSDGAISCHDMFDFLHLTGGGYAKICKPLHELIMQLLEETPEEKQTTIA
PAFAH2 inh: PAFAH2 enzyme inhibitors, primary screen, biochemical, fluorescence polarization, human | Platelet-activating factor acetylhydrolase 2, cytoplasmic (Homo sapiens), Q99487 | recombinant PAFAH2, FP-rhodamine activity probe | inhibition, % at 3.39 µM | 340,000 tested, 0.99% active | AID 492956, 2010;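 active = inhibition above the mean over all tested compounds plus 3 SD, cut at about 30% in these data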;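 also: inhibitors block probe labeling of enzyme so polarization drops; 0% = enzyme with DMSO and 100% = wells lacking PAFAH2 protein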
PAFAH1B3 FP inh: PAFAH1B3 enzyme inhibitors, primary screen, biochemical, fluorescence polarization, human; inhibition, % at 3.39 µM; AID 492972, 2010; 340,000 tested, 0.28% active; recombinant PAFAH1B3, FP-rhodamine probe;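 active = inhibition above the screen-wide average of all tested compounds plus 3 SD, cut at about 25% in these data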;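 also: 0% = enzyme with DMSO only and 100% = wells lacking PAFAH1B3 protein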
Target sequence (Q15102 whole entry, looked up): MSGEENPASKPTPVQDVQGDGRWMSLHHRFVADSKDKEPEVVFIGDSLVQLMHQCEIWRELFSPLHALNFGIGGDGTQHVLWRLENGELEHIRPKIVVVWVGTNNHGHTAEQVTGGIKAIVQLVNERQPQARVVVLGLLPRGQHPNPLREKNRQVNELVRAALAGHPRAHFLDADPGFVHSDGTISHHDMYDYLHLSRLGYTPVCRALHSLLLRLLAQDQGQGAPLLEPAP
* marks the source's active call; other numbers are inactive results. Most compounds without a hit are left out; they make up all but 2.3% or so of the library.

`Cc1ccc(S(=O)(=O)n2cc(CO)c3ccccc32)cc1` gave TDP2 inh -9, PAFAH1B2 FP inh 47*, PAFAH2 inh 3 and PAFAH1B3 FP inh 6.
For O=C(N/N=C/c1c[nH]c2ccccc12)c1cccc(O)c1 the results were TDP2 inh 5, Apaf-1 inh 2, PAFAH1B2 FP inh 4, PAFAH2 inh 5 and PAFAH1B3 FP inh 5.
For O=C(NCc1ccccc1)[C@H]1CCCN1C(=O)[C@H]1CCCN1C(=O)c1ccc(F)cc1F the results were TDP2 inh -2.
Screening CCN(CC)S(=O)(=O)c1ccc(Cl)c(NC(=O)COC(=O)/C=C/c2ccc(O)c(OC)c2)c1 returned TDP2 inh -11, Apaf-1 inh 11, PAFAH1B2 FP inh -3, PAFAH2 inh 75* and PAFAH1B3 FP inh 0.
Screening CSc1ccc(S(=O)(=O)NCc2ccc(Cl)cc2Cl)cc1 returned TDP2 inh -6, Apaf-1 inh 20, PAFAH1B2 FP inh 29*, PAFAH2 inh 1 and PAFAH1B3 FP inh 4.
Screening CC1CC(C)CN(S(=O)(=O)c2ccc3c(c2)CC(=O)N3)C1 (stereo not drawn) returned TDP2 inh -6, Apaf-1 inh 1, PAFAH1B2 FP inh 28*, PAFAH2 inh 3 and PAFAH1B3 FP inh 2.
`C=CCNC(=O)Nc1ccc2c(c1)[C@]1(CC(=O)N(CC(C)C)C1c1ccccc1)C(=O)N2C` (stereo partly drawn) gave TDP2 inh 0.
Screening COc1ccccc1NC(=O)c1ccc(NC(=O)COC(=O)CC(NC(=O)c2ccccc2Cl)c2ccccc2)cc1 (stereo not drawn) returned TDP2 inh -1, Apaf-1 inh 4, PAFAH1B2 FP inh -9, PAFAH2 inh -7 and PAFAH1B3 FP inh -4.
`O=C(COC(=O)c1ccc([N+](=O)[O-])s1)Nc1ccc(Cl)cn1` gave TDP2 inh 4, Apaf-1 inh 29, PAFAH1B2 FP inh 11, PAFAH2 inh 22 and PAFAH1B3 FP inh 24.
`CCN(CC(=O)Nc1sc2c(c1C#N)CCC(C)C2)Cc1nc2ccccc2c(=O)[nH]1` (stereo not drawn) gave TDP2 inh 4, Apaf-1 inh 18, PAFAH1B2 FP inh 27*, PAFAH2 inh 7 and PAFAH1B3 FP inh 2.
Screening CCc1nnc(NC(=O)CSc2sc3c(O)cc(=O)[nH]c3c2C#N)s1 returned TDP2 inh 25*, Apaf-1 inh 8, PAFAH1B2 FP inh 19, PAFAH2 inh 30 and PAFAH1B3 FP inh 25.
`O=C(O)c1[nH]c2ccccc2c1C(c1c(F)cccc1Cl)c1c(C(=O)O)[nH]c2ccccc12` gave TDP2 inh 6, Apaf-1 inh 2, PAFAH1B2 FP inh 49*, PAFAH2 inh 11 and PAFAH1B3 FP inh 2.
Screening CSc1ccccc1NC(=O)c1cc(S(=O)(=O)N(C)C)ccc1N1CCCC1 returned TDP2 inh 12, Apaf-1 inh 52*, PAFAH1B2 FP inh 4, PAFAH2 inh 2 and PAFAH1B3 FP inh 2.
Brc1ccc(CSc2nnc3ccccn23)cc1 was read as TDP2 inh 3, Apaf-1 inh -22, PAFAH1B2 FP inh 30*, PAFAH2 inh 2 and PAFAH1B3 FP inh 2.
Screening COc1ccc(NC(=S)Nc2cccc3ccccc23)cc1OC returned TDP2 inh 18, Apaf-1 inh 83*, PAFAH1B2 FP inh 3, PAFAH2 inh -1 and PAFAH1B3 FP inh -1.
Screening Cc1ccc(SCCc2ccc(C)nc2)cc1 returned TDP2 inh -5, Apaf-1 inh 13, PAFAH1B2 FP inh 28*, PAFAH2 inh 2 and PAFAH1B3 FP inh 12.
CCCC[C@H]1C2CC(OC(=O)Nc3ccccc3C(F)(F)F)C(C2)[C@H]2CCCCN21 (stereo partly drawn) was read as TDP2 inh 4.
Screening CN(C)c1ccc(C(=O)NC2CCCCN(Cc3cccc(Cl)c3)C2=O)cc1 (stereo not drawn) returned TDP2 inh -13.
`CN(C)c1ccc(C=c2c3cc(O)ccc3n3c2cc(-c2ccccc2)[n+]3C)cc1` gave TDP2 inh 23, PAFAH1B2 FP inh -10, PAFAH2 inh -38 and PAFAH1B3 FP inh 8.
CC(C)C(=O)N[C@H]1[C@H](O)CCC[C@@]12C(=O)N(Cc1ccccc1)c1ccccc12 was read as TDP2 inh -9.
Screening CCCNC(=O)COC(=O)c1ccc(S(=O)(=O)N2CCCC2)cc1 returned TDP2 inh 9, Apaf-1 inh -2, PAFAH1B2 FP inh 2, PAFAH2 inh 0 and PAFAH1B3 FP inh 1.
CN(C(=O)CNC(=O)c1ccccc1OCC(=O)Nc1ccc(Br)cc1)c1ccccc1 was read as TDP2 inh -4.
For O=C1CCN(S(=O)(=O)c2ccc(Cl)cc2)CC1 the results were TDP2 inh 10, Apaf-1 inh 12, PAFAH1B2 FP inh 25*, PAFAH2 inh 6 and PAFAH1B3 FP inh 7.
`O=S(=O)(NCc1ccc(F)cc1)c1ccccc1Br` gave TDP2 inh -8, Apaf-1 inh 4, PAFAH1B2 FP inh 25*, PAFAH2 inh 1 and PAFAH1B3 FP inh 4.
`CCOc1ccc(CCNC(=O)c2ccc3c(=O)[nH]c4c(C(=O)NC(C)C)sc(=S)n4c3c2)cc1` gave TDP2 inh 2, Apaf-1 inh inactive, PAFAH1B2 FP inh 12, PAFAH2 inh 29 and PAFAH1B3 FP inh 15.
For COC(=O)c1ccccc1-c1c2ccc(=N)cc-2oc2cc(N)ccc12 the results were TDP2 inh -4, Apaf-1 inh -332, PAFAH1B2 FP inh 134*, PAFAH2 inh 148* and PAFAH1B3 FP inh 149*.
Screening C[C@H]1COC2=C1C(=O)C(=O)c1c2ccc2c1CCCC2(C)C returned PAFAH1B2 FP inh 18, PAFAH2 inh 41* and PAFAH1B3 FP inh 28*.
Screening CC(CCc1ccccc1)NC(=O)COC(=O)C12CC3CC(CC(Br)(C3)C1)C2 (stereo not drawn) returned TDP2 inh -5, Apaf-1 inh 25, PAFAH1B2 FP inh 45*, PAFAH2 inh -6 and PAFAH1B3 FP inh 7.
CCSc1n[nH]c(=O)n1C was read as TDP2 inh -1.
